This is an account of results in paper PMC10077533 (ACS Omega, 2023).

Assay [1] relates to MDA-MB-468 breast cancer cells. The assay is described as follows: JC-1 staining, mitochondrial membrane potential by flow cytometry. The format is cell-based, human. The following applies: MDA-MB-468, positive control, 5μM CCCP.
Assay [2] deals with ct-DNA. The note with it: obtained from the literature; cited from earlier work.
Assay [3] has as its system calf-thymus DNA (ct-DNA). The note with it: classical DNA intercalator, comparison value; cited from earlier work.
Assay [4] deals with MDA-MB-468 breast cancer cells. As to the kind of experiment: γ-H2AX staining, detection of DNA damage. The format is cell-based, human. The note with it: MDA-MB-468, 50 μM. The essentials: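 MDA-MB-468 cells treated with test compound, then immunocytochemically stained for γ-H2AX, with untreated cells as control. DNA damage imaged as red fluorescence, and red fluorescence intensity quantified.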

As for `N#CC(C#N)=NNc1cccc(Cl)c1` [CCCP, carbonyl cyanide m-chlorophenylhydrazone], in assay [1], the “cells with damaged mitochondria (JC-1 monomers)” value turned out to be 76.98% and the “cells with healthy mitochondria (red + green fluorescing JC-1 aggregates)” value is 22.08%.
As to `CC[n+]1c(-c2ccccc2)c2cc(N)ccc2c2ccc(N)cc21` [EtBr, ethidium bromide], the “KEtBr, EtBr binding constant” value in assay [2] is listed as 1.0 × 10^7 M^–1. For the same compound, the “Kb value of EtBr (KEtBr)” value in assay [3] is on record as 7 × 10^5 M^–1.
Take `N.N.[Cl][Pt][Cl]` [cisplatin]: the “γH2AX (phosphorylated histone) staining” value in assay [4] was “DNA damage”.
